Measured values reported in ChEMBL document CHEMBL5338796, “Discovery of a Selective and Orally Bioavailable FGFR2 Degrader for Treating Gastric Cancer” (J Med Chem, 2023).
Calls of active or inactive are those of the source. The calls are words filed in the database; no cut-off is given here.

Tests used:
[1] = target: Fibroblast growth factor receptor 2 (Homo sapiens) (UniProt P21802); test: Induction of FGFR2 receptor relocalization in human KATO III stomach cancer cell line at 100 nM measured for 3 hrs by immunofluorescence assay; type: cell-based; conditions: filed as activator
Chain of Fibroblast growth factor receptor 2 (Homo sapiens) (P21802 22-821 limits assumed): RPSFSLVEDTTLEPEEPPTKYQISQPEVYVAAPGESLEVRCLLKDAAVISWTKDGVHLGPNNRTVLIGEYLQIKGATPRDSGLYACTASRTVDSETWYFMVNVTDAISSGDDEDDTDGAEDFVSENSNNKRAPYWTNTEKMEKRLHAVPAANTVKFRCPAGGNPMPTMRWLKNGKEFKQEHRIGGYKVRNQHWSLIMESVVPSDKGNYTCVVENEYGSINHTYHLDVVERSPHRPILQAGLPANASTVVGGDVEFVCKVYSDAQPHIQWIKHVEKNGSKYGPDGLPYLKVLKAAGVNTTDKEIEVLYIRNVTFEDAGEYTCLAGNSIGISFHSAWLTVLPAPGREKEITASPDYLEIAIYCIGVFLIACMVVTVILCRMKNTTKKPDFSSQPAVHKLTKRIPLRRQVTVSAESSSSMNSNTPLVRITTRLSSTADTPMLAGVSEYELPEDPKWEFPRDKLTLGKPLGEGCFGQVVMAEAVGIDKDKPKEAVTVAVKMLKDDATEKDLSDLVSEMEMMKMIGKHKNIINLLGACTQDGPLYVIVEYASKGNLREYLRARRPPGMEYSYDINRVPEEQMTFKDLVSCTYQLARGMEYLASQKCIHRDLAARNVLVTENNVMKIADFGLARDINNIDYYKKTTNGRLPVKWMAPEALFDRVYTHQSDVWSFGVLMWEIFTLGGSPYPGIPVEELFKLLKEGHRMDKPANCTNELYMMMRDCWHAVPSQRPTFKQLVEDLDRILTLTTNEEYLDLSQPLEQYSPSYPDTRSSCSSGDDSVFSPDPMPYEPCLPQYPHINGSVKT
Method in brief: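 KATO III cells treated with 100 nM for 3 or 6 h, fixed in 2% formaldehyde 2 min, blocked 5% BSA 1 h, anti-FGFR2 overnight, Alexa Fluor 488 secondary 1 h, DAPI 10 min; imaged by fluorescence microscopy.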

[2] = target: T1, Protein cereblon/Fibroblast growth factor receptor 2 (Homo sapiens, UniProt P21802+Q96SW2); test: PROTAC activity at CRBN/FGFR2 in human KATO III stomach cancer cell line assessed as FGFR2 degradation by measuring FGFR2 expression level upto 100 nM by Western blotting analysis; type: cell-based; conditions: time 12.0 hrs, TDE = time-dependent effect
T1 sequence (P21802 22-821 limits assumed): as above
T1 sequence (Q96SW2 whole entry partner): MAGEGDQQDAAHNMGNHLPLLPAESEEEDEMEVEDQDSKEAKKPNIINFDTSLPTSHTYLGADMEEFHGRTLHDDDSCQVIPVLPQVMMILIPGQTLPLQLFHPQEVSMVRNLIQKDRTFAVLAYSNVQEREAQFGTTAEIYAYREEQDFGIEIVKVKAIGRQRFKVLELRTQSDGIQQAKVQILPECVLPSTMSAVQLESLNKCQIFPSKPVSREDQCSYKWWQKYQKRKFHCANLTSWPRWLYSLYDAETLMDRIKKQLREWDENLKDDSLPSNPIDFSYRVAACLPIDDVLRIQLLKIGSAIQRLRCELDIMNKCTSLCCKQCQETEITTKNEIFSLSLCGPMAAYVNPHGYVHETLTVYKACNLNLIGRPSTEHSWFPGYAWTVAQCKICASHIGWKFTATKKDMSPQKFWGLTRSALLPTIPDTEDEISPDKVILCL
Method in brief: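 KATO III cells treated 6 h across 0.5–10,000 nM (DMSO stock, final DMSO below 0.5%); FGFR2 immunoblotted, quantified as FGFR2/β-actin ratio normalized to DMSO-treated cells, three independent biological experiments; DC50 and Dmax derived from the curve.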

[3] = target: Mitogen-activated protein kinase kinase kinase 4 (Homo sapiens) (UniProt Q9Y6R4); test: Inhibition of partial length human MAP3K4 at 1000 nM by KINOMEscan analysis relative to control
Chain of Mitogen-activated protein kinase kinase kinase 4 (Homo sapiens) (Q9Y6R4 whole entry): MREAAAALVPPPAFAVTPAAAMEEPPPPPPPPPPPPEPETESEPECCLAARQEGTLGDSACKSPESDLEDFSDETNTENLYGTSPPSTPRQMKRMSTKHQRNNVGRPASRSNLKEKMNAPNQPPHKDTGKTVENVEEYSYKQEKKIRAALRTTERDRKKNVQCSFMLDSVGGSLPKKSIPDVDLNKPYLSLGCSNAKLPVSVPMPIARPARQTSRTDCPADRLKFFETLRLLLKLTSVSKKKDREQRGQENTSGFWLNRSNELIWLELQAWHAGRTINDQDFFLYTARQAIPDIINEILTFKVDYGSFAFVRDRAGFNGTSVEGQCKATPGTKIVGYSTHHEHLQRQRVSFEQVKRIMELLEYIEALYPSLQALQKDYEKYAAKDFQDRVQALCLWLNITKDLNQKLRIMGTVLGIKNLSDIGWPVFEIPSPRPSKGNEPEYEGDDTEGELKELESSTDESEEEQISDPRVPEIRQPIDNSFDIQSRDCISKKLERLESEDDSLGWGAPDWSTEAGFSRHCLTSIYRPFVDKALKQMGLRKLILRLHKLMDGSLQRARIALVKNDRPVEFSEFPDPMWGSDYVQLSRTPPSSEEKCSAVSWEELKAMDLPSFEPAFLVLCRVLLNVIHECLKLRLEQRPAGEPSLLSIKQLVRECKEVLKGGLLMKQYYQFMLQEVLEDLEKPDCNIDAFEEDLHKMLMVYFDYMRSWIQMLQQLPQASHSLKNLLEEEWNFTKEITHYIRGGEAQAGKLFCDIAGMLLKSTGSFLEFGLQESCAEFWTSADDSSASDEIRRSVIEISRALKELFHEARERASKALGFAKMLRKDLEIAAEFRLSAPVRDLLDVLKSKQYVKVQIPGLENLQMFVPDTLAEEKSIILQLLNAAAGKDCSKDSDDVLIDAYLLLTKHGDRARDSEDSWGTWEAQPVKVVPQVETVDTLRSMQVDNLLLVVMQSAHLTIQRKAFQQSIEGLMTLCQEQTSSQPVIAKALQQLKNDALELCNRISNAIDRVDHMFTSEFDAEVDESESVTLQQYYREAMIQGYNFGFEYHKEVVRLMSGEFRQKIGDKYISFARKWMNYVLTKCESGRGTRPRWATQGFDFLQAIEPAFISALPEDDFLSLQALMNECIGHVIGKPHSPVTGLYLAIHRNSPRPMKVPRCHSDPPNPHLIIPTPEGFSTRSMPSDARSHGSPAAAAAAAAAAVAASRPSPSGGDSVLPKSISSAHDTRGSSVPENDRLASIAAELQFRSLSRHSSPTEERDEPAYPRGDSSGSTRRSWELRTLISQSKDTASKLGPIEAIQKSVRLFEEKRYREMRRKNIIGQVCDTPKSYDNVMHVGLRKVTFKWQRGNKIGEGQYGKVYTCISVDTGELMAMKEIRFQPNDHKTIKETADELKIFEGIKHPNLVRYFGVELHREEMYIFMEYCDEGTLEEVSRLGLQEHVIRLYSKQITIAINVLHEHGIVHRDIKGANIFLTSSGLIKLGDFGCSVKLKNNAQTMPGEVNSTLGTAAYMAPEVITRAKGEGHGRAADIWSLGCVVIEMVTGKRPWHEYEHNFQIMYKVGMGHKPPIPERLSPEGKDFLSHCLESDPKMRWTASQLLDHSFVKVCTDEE

[4] = target: T1, Protein cereblon/Fibroblast growth factor receptor 2; test: PROTAC activity at CRBN/FGFR2 in human KATO III stomach cancer cell line at 100 nM measured for 6 hrs by Western blot analysis relative to control; type: cell-based
Method in brief: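 KATO III cells treated for 6 h at the stated concentrations, added from 10 mM DMSO stocks (final DMSO below 0.5%). Cells were washed with PBS and lysed in 2× loading buffer, then run on SDS-PAGE and blotted to PVDF. Anti-FGFR2 was applied overnight at 4 °C, with ECL detection. FGFR2 was expressed as FGFR2/β-actin, normalized to DMSO-treated cells, from three independent biological experiments.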

[5] = Hepatotoxicity in ICR mouse assessed as effect on AST level at 20 mg/kg, po measured for 30 days; type: toxicity, organism-based; conditions: in vivo, 720 h, time 30 day
Method in brief: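 ICR mice given 20 mg/kg/day orally for 30 days (n = 6), vehicle controls; mortality and clinical signs checked daily, then AST/ALT and creatinine, organ weights, haematology and H&E of heart, liver, spleen, lung, kidney.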

[6] = Tmax in mouse at 20 mg/kg, po measured at 0.25 to 24 hrs by LC-MS/MS analysis; conditions: in vivo
[7] = AUC (0 to infinity) in mouse at 3 mg/kg, iv measured at 0.083 to 24 hrs by LC-MS/MS analysis; conditions: in vivo

## COc1cc(OC)c(Cl)c(NC(=O)N(C)c2cc(Nc3ccc(N4CCN(C(=O)C5CCN(c6ccc7c(c6)C(=O)N(C6CCC(=O)NC6=O)C7=O)CC5)CC4)cc3)ncn2)c1Cl (configuration not stated)
[1]
  Activity: Active
[2]
  Activity: Tde
[3]
  inhibition: 45%
[4]
  Activity: 77%
[5]
  Activity: Non-Toxic
[6]
  Tmax: 2.67 h
[7]
  AUC(0-inf): 422 ng·h/mL
